Data: publication PMC8137654 (Bioconjugate chemistry, 2021)
Entries after “also recorded” stand apart in the source; their conditions may differ. Each block holds one compound with its values, some of them ahead of it. Non-standard residues stand in square brackets, D forms with d. Residues, ends and D or L forms follow the SMILES beside them. ξ: configuration not given here. *: point of attachment. X1 = COc1cc(N=Nc2ccccc2[N+](=O)[O-])c(C)cc1N=Nc1ccc(N(C)CCCC(=O)*)cc1; X2 = O=C(O)c1cc(C(=O)*)ccc1-c1c2ccc(=O)cc-2oc2cc(O)ccc12; X3 = O=P(O)(O)C(O)(CCN*)P(=O)(O)O; ξH = NC(Cc1c[nH]cn1)C(=O)O; ξQ = NC(=O)CCC(N)C(=O)O; ξP = O=C(O)C1CCCN1; βAla = NCCC(=O)O

How the values were obtained:
[1] = biological target: T1, Ctsk (Homo sapiens, UniProt P43235); assay: Kinetics of Ctsk-catalyzed OFS-1 activation in solution; type: biochemical
T1 sequence (P43235 115-329): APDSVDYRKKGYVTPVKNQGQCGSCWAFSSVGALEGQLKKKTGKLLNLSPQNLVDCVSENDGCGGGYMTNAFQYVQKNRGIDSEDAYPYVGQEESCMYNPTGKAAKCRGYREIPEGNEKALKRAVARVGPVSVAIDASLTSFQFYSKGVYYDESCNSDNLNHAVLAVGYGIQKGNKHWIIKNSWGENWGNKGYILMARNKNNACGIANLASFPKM

[2] = OFS-1 fluorescence in water without enzyme; type: physicochemical; conditions: 10 μM OFS-1 in water, 48 h, 37 °C
[3] = biological target: T1, Ctsk; type: biochemical
Summary of the method: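 Probe kept in solution at pH 7 with 20 nM initial human Ctsk. Ctsk inhibitor added to the assay mixture at 0, 1, 5, 10, 30, 50 or 100 nM (n = 3). Fluorescence followed over time through a 2 h incubation, with an enzyme-free control.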

[4] = biological target: T1, Ctsk; assay: Ctsk-induced fluorogenesis of OFS-1 pre-adsorbed on HAp with/without odanacatib; type: biochemical; conditions: HAp treated overnight with 0.5 μM OFS-1 in 50 mM acetate pH 5.5, washed; 20 nM Ctsk, 37 °C, 2 h
Summary of the method: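 […] (HAp)-coated polystyrene wells soaked overnight in probe in acetate buffer, then washed repeatedly with water to remove unbound probe. Wells covered with human Ctsk, with Ctsk inhibitor at 0, 1, 5, 10, 30, 50 or 100 nM (n = 3). Fluorescence read at 1 min intervals in a plate reader at 37 °C.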

[5] = system: human osteoclasts; assay: Activation of OFS-1 adsorbed on HAp by resorbing human osteoclasts; type: cell-based
Summary of the method: (§1)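 HAp […]-coated polystyrene wells were pre-treated with 5.0 μM OFS-1 and washed with PBS. They were then seeded with human osteoclasts, alone or co-cultured with RPMI-8226-Luc myeloma cells, with or without 30 nM odanacatib. Wells were imaged by bright-field and fluorescence microscopy (time-lapse video) for 24 h at 37 °C to record resorption pits and probe fluorescence.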

[6] = system: osteoclasts co-cultured with RPMI-8226-Luc human multiple myeloma cells; assay: Activation of OFS-1 on HAp by osteoclasts co-cultured with RPMI-8226-Luc cells; type: cell-based
Summary of the method: as §1

[7] = system: RPMI-8226-Luc human multiple myeloma cells engrafted in NSG/BLT humanized mice; assay: In vivo fluorescence imaging of multiple myeloma-induced osteolysis; design: species or system mouse
Summary of the method: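 NSG mice were co-grafted with human CD34+ hematopoietic stem cells, liver and thymus and irradiated (NSG/BLT). RPMI-8226-Luc cells (15×10^6 per mouse, 100 μL) were given by tail vein; controls received vehicle. Seven days later, 100 μL of 50 μM OFS-1 was injected retro-orbitally. In vivo fluorescence and bioluminescence imaging was done 3, 4 and 5 wk after cell injection, plus ex vivo micro-CT. Control n = 1, myeloma mice n = 3.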

[8] = Adsorption on hydroxyapatite and bone mineral
[9] = ref [14]; cited from earlier work
[10] = biological target: T1, Ctsk; conditions: reported value; ref [25]; cited from earlier work
[11] = biological target: T1, Ctsk; conditions: cited from earlier work

fluorescence on exposure to Ctsk ([1]; Ctsk 2.5–20 nM, in solution or pre-adsorbed on HAp): strong fluorescence | cleavage efficiency relative to Abz-HPGGPQ-EDN2Ph (less efficient) ([1]; OFS-1 vs literature value of Abz-HPGGPQ-EDN2Ph, ref [25] for the comparator): only fourfold less efficiently | OFS-1 fluorescence without enzyme ([3]; control lacking enzyme, 2 h incubation): essentially unchanged
Compound: COc1cc(N=Nc2ccccc2[N+](=O)[O-])c(C)cc1N=Nc1ccc(N(C)CCCC(=O)NCC(=O)NC(Cc2c[nH]cn2)C(=O)N2CCCC2C(=O)NCC(=O)NCC(=O)N2CCCC2C(=O)NC(CCC(N)=O)C(=O)NCC(=O)NCCC(=O)N[C@@H](CCCCNC(=O)c2ccc(-c3c4ccc(=O)cc-4oc4cc(O)ccc34)c(C(=O)O)c2)C(=O)NCCC(O)(P(=O)(O)O)P(=O)(O)O)cc1 (stereo partly drawn) [OFS-1] (X1-G[ξH][ξP]GG[ξP][ξQ]G[βAla]K(X2)-X3)
dependence of fluorescence intensity on OFS-1 concentration ([1]; 25 nM human Ctsk, 50 mM sodium acetate pH 5.5, 2.5 mM EDTA, 1 mM DTT, 37 °C, Supplementary Figure S3): depended linearly on the OFS-1 concentration up to 1 μM | catalytic efficiency (kcat/Km) ([1]; Ctsk 2.5 nM (Fig. 2), 50 mM NaOAc pH 5.5, 37 °C): 0.97 × 10^5 M-^1 s-^1 | extrinsic fluorescence in water without enzyme [2]: virtually undetectable | time-course of OFS-1 fluorescent activity ([3]; OFS-1 0.5 μM, 20 nM Ctsk, in solution, pH 7): fluorescent activity was immediately observed within 10 min and reached a plateau thereafter | Ctsk-dependent fluorescence of HAp-adsorbed OFS-1 [4]: time-course increase of fluorescent intensity; also recorded: Bright Ctsk-dependent fluorescence was again observed | OFS-1 fluorescence without osteoclasts ([5]; control wells, 5.0 μM OFS-1, not seeded with osteoclasts): not significantly fluorescent | OFS-1 fluorescent signal in co-culture ([6]; OFS-1 5.0 μM pre-treated HAp wells, osteoclasts + RPMI-8226-Luc): robust activation of OFS-1 fluorescent signals | OFS-1 fluorescent signal compared to solitary osteoclasts ([6]; osteoclasts + RPMI-8226-Luc vs solitary osteoclasts): increased by RPMI-8226-Luc cells | time from which distinct in vivo fluorescent signal was detected ([7]; 100 μL of 50 μM OFS-1 retro-orbital, weeks after RPMI-8226-Luc cell injection): 4 wk | detection relative to myeloma cell luminescence ([7]; NSG/BLT humanized mice injected with RPMI-8226-Luc cells): before the co-localized luminescence of the myeloma cells could be detected | in vivo OFS-1 signal relative to tumor site / osteolysis lesions ([7]; another mouse, cervical area, post-mortem micro-CT): extensive osteolysis lesions (arrows), which corresponded to the sentinel OFS-1 signal; also recorded: a strong fluorescent signal was detected at (and extending beyond) the bioluminescent tumor site | in vivo OFS-1 signal in control animals ([7]; physiological level of bone resorption, control n = 1): did not show the OFS-1 signal | adsorption on HAp and bone mineral [8]: avidly adsorbed by hydroxyapatite (HAp) and bone mineral surfaces; also recorded: strongly and specifically binds to bone surfaces

Compound: NCCCC(O)(P(=O)(O)O)P(=O)(O)O [alendronate]
bone-affinity [9]: high bone-affinity

Compound: CC(C)(F)C[C@H](N[C@@H](c1ccc(-c2ccc(S(C)(=O)=O)cc2)cc1)C(F)(F)F)C(=O)NC1(C#N)CC1 [odanacatib]
pit formation by osteoclasts with odanacatib ([5]; 30 nM odanacatib): pit formation was again observed | osteoclast-induced OFS-1 fluorescence with odanacatib ([5]; 30 nM odanacatib (Figure S9)): fluorescence was suppressed | OFS-1 fluorescent signal in co-culture with odanacatib ([6]; 30 nM odanacatib): effectively inhibited

Compound: NCCC(O)(P(=O)(O)O)P(=O)(O)O [pamidronate]
bone-affinity [9]: high bone-affinity

Compound: Abz-HPGGPQ-EDN2Ph
catalytic efficiency [10]: 426000 M⁻¹ s⁻¹

Compound: HPGGPQ
cleavage by Ctsk ([11]; ref [24]): selectively cleaved by Ctsk | Ctsk cleavage site (original peptide) ([11]; well-established cleavage site, no reference at this place): Gly-Gly bond
